Laboratory results as given in ChEMBL document CHEMBL3045650, “Design, synthesis, and 3D-QSAR analysis of novel 1,3,4-oxadiazol-2(3H)-ones as protoporphyrinogen oxidase inhibitors” (J Agric Food Chem, 2010).

Key:
[1] = test system: Digitaria sanguinalis; assay: Post-emergence herbicidal activity against Digitaria sanguinalis (hairy crabgrass) assessed as growth inhibition at emulsified concentrate of 150 g/ai ha after 15 days by greenhouse test; type: functional
Outline: (§1)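 About 20 seeds sown 1–3 cm deep, grown at 15–30 °C and 50% RH. Monocot seedlings sprayed postemergence at the one-leaf stage with a 100 g/L emulsifiable concentrate (DMF/Tween-80) diluted in water, 150 g ai/ha. Untreated and solvent controls included. Visual rating at 15 days, three replicates.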

[2] = test system: Poa annua; assay: Post-emergence herbicidal activity against Poa annua assessed as growth inhibition at emulsified concentrate of 150 g/ai ha after 15 days by greenhouse test; type: functional; outline: as §1
[3] = test system: Amaranthus retroflexus; assay: Post-emergence herbicidal activity against Amaranthus retroflexus assessed as growth inhibition at emulsified concentrate of 150 g/ai ha after 15 days by greenhouse test; type: functional
Outline: (§2)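 About 20 seeds sown 1–3 cm deep, grown at 15–30 °C and 50% RH. Dicot seedlings sprayed postemergence at the two-leaf stage with a 100 g/L emulsifiable concentrate (DMF/Tween-80) diluted in water, 150 g ai/ha. Untreated and solvent controls included. Visual rating at 15 days, three replicates.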

[4] = test system: Eclipta prostrata; assay: Post-emergence herbicidal activity against Eclipta prostrata assessed as growth inhibition at emulsified concentrate of 150 g/ai ha after 15 days by greenhouse test; type: functional; outline: as §2
[5] = test system: Echinochloa crus-galli; assay: Post-emergence herbicidal activity against Echinochloa crus-galli (barnyard grass) assessed as growth inhibition at emulsified concentrate of 150 g/ai ha after 15 days by greenhouse test; type: functional; outline: as §1
[6] = biological target: T1, Protoporphyrinogen oxidase (Homo sapiens, UniProt P50336); assay: Inhibition of Homo sapiens (human) recombinant protoporphyrinogen oxidase expressed in Escherichia coli JM109 assessed as oxidation of protoporphyrinogen IX substrate by fluorescence assay
T1 sequence (P50336 whole entry): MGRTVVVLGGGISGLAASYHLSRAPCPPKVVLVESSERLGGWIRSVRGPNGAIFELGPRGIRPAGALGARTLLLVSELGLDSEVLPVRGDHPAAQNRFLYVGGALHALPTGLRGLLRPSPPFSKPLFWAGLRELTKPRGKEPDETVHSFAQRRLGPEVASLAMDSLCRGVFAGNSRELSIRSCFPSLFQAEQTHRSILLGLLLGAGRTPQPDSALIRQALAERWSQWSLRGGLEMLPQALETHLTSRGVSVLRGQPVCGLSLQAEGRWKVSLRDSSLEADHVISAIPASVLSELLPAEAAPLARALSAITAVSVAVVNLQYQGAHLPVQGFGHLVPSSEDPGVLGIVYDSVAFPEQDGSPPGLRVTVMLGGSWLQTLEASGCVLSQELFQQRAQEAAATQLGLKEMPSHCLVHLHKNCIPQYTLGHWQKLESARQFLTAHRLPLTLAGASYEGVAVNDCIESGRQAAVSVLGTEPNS

[7] = test system: Brassica juncea; assay: Post-emergence herbicidal activity against Brassica juncea assessed as growth inhibition at emulsified concentrate of 150 g/ai ha after 15 days by greenhouse test; type: functional; outline: as §2

Row | Structure (SMILES) | inhibition (INH) [1] [%] | inhibition (INH) [2] [%] | inhibition (INH) [3] [%] | inhibition (INH) [4] [%] | inhibition (INH) [5] [%] | Ki [6] [nM] | inhibition (INH) [7] [%]
1 | CCOC(=O)Sc1nc2cc(-n3nc(C(C)(C)C)oc3=O)c(F)cc2s1 | 0 | 0 | 0 | 0 | 0 | 1300 | 0
2 | COC(=O)CSc1nc2cc(-n3nc(C(C)(C)C)oc3=O)c(F)cc2s1 | 0 | 0 | 60 | 0 | 0 | 3990 | 0
3 | CCOC(=O)C(C)(C)Sc1nc2cc(-n3nc(C(C)(C)C)oc3=O)c(F)cc2s1 | 0 | 0 | 60 | 70 | 0 | 1540 | 50
4 | CCOC(=O)CCSc1nc2cc(-n3nc(C(C)(C)C)oc3=O)c(F)cc2s1 | 0 | 0 | 50 | 50 | 0 | 320 | 60
5 | CCOC(=O)Sc1nc2cc(-n3nc(C(C)(C)C)oc3=O)c(Cl)cc2s1 | 0 | 0 | 70 | 40 | 0 | 330 | 70
6 | CCOC(=O)CSc1nc2cc(-n3nc(C(C)(C)C)oc3=O)c(Cl)cc2s1 | 0 | 0 | 70 | 60 | 0 | 1010 | 50
7 | CCOC(=O)C(C)(C)Sc1nc2cc(-n3nc(C(C)(C)C)oc3=O)c(Cl)cc2s1 | 0 | 0 | 50 | 50 | 0 | 1350 | 60
8 | CCOC(=O)CCCSc1nc2cc(-n3nc(C(C)(C)C)oc3=O)c(Cl)cc2s1 | 0 | 0 | 50 | 0 | 0 | 2020 | 0
9 | C#CCSc1nc2cc(-n3nc(C(C)(C)C)oc3=O)c(Cl)cc2s1 | – | – | – | – | – | 8610 | –
10 | CCOC(=O)C(C)Sc1nc2cc(-n3nc(C(C)(C)C)oc3=O)c(Br)cc2s1 (stereo not given) | 0 | 0 | 70 | 60 | 0 | 8130 | 0
11 | CCOC(=O)CCSc1nc2cc(-n3nc(C(C)(C)C)oc3=O)c(Br)cc2s1 | 0 | 0 | 0 | 30 | 0 | 1690 | 0
12 | CCOC(=O)CCCSc1nc2cc(-n3nc(C(C)(C)C)oc3=O)c(Br)cc2s1 | – | – | – | – | – | 5830 | –
13 | C#CCSc1nc2cc(-n3nc(C(C)(C)C)oc3=O)c(Br)cc2s1 | 0 | 0 | 40 | 40 | 0 | 11100 | 40
14 | CC(C)(C)c1nn(-c2cc3nc(SCC=C(Cl)Cl)sc3cc2Br)c(=O)o1 | – | – | – | – | – | 18600 | –
15 | CCCOC(=O)CSc1nc2cc(-n3nc(C(C)(C)C)oc3=O)c(Br)cc2s1 | 0 | 0 | 50 | 30 | 0 | 3100 | 0
16 | COC(=O)/C=C/CSc1nc2cc(-n3nc(C(C)(C)C)oc3=O)c(F)cc2s1 | 0 | 0 | 40 | 50 | 0 | 7480 | 40
17 | CC(C)(C)c1nn(-c2cc3nc(SCC=C(Cl)Cl)sc3cc2F)c(=O)o1 | 40 | 50 | 60 | 60 | 50 | 10900 | 70
18 | CCCOC(=O)CSc1nc2cc(-n3nc(C(C)(C)C)oc3=O)c(Cl)cc2s1 | 0 | 0 | 70 | 0 | 0 | 980 | 0
19 | CC(C)OC(=O)CSc1nc2cc(-n3nc(C(C)(C)C)oc3=O)c(Cl)cc2s1 | 0 | 0 | 50 | 0 | 0 | 2170 | 0
20 | C=CCSc1nc2cc(-n3nc(C(C)(C)C)oc3=O)c(Cl)cc2s1 | 0 | 0 | 70 | 60 | 0 | 3110 | 70
21 | COC(=O)CSc1nc2cc(-n3nc(C(C)(C)C)oc3=O)c(Cl)cc2s1 | 0 | 0 | 70 | 50 | 0 | 1070 | 0
22 | CC(C)(C)OC(=O)CSc1nc2cc(-n3nc(C(C)(C)C)oc3=O)c(Cl)cc2s1 | 0 | 0 | 40 | 30 | 0 | 840 | 50
23 | CC(C)(C)OC(=O)CSc1nc2cc(-n3nc(C(C)(C)C)oc3=O)c(F)cc2s1 | 0 | 0 | 0 | 0 | 0 | 1590 | 0
24 | CC(C)(C)c1nn(-c2cc3nc(SCC=C(Cl)Cl)sc3cc2Cl)c(=O)o1 | 0 | 0 | 70 | 40 | 0 | 10200 | 70
25 | C=CCSc1nc2cc(-n3nc(C(C)(C)C)oc3=O)c(F)cc2s1 | 0 | 0 | 60 | 40 | 0 | 15900 | 60
26 | COC(=O)Sc1nc2cc(-n3nc(C(C)(C)C)oc3=O)c(F)cc2s1 | 0 | 0 | 40 | 0 | 0 | 720 | 0
27 | Cc1nn(-c2cc(NS(C)(=O)=O)c(Cl)cc2Cl)c(=O)n1C(F)F [SULFENTRAZONE] | 70 | – | 100 | 100 | 75 | 720 | 100
